Ten molecules from ChEMBL document CHEMBL4257446, “Synthesis and biological evaluation of chalcone-linked pyrazolo[1,5-a]pyrimidines as potential anticancer agents” (Medchemcomm, 2017) can be followed below.

The structures appear in SMILES notation. pIC50: −log10 of the molar value. The source made the active and inactive calls. No cut-off for these calls is given here.

One data set deals with MDA-MB-231. The data set can be described thus: Antiproliferative activity against human MDA-MB-231 cells after 24 hrs by MTT assay. The class given is functional, cell-based. To be noted: MDA-MB-231, 24 h. In a few lines:
(§1)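 Cells exposed to a range of compound concentrations; viability read by MTT assay. IC50 (concentration giving 50% growth inhibition) calculated and reported as mean ± S.D. of three independent experiments, each run in triplicate.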
A general note: Tetrazolium assays rely on reduction of a dye to a coloured formazan, in cell work by metabolically active cells.

In data set [1] the test system is A549. As to the kind of experiment: Antiproliferative activity against human A549 cells after 24 hrs by MTT assay. The class given is functional, cell-based. To be noted: A549, 24 h. In a few lines:
as §1

Another data set deals with DU-145. The data set can be described thus: Antiproliferative activity against human DU145 cells after 24 hrs by MTT assay. The class given is functional, cell-based. To be noted: DU-145, 24 h. The essentials:
as §1

Data set [2] relates to HEK293. As to the kind of experiment: Antiproliferative activity against HEK293 cells after 24 hrs by MTT assay. The class given is cell-based. To be noted: Homo sapiens, HEK293, 24 h.
Data set [3] concerns A549. The data set can be described thus: Cell cycle arrest in human A549 cells assessed as accumulation of cells at G2/M phase at 2 uM after 24 hrs by propidium iodide staining-based flow cytometric analysis (reference value: 20.4%). Format: functional. A general note: A flow cytometer gives signals particle by particle.
Data set [4] concerns HEK293. As to the kind of experiment: Cell cycle arrest in HEK293 cells after 24 hrs by propidium iodide staining-based flow cytometric analysis. To be noted: human, hek293, 24 h.
In data set [5] the test system is A549. As to the kind of experiment: Decrease in STAT3 protein expression in human A549 cells in STAT3 levels at 2 uM after 24 hrs by Western blot analysis. The class given is functional, cell-based. The essentials: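 A549 cells exposed at 2 μM final concentration and collected 24 h later. Total protein lysate extracted and immunoblotted with antibodies against the EGFR/STAT3 pathway proteins. Erlotinib-treated cells were the positive control and untreated cells the negative control.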

Turning to `C#Cc1cccc(Nc2ncnc3cc(OCCOC)c(OCCOC)cc23)c1` [ERLOTINIB], the pIC50 (as a rule, the negative decadic logarithm of the IC50, by convention in mol/L) in the data set on MDA-MB-231 was 4.83; with A549 [1] it was 4.98; in the data set with DU-145 it was 4.74; with HEK293 [2] it was 4.52. Further, the Activity is 24.5% with A549 [3] and “Non-Toxic” with HEK293 [4]. In addition, the result in the data set on A549 [5] was inactive.
`COc1ccc(C(=O)/C=C/c2cc(-c3ccc(OC)c(OC)c3)n3nc(-c4ccccc4)cc3n2)cc1`: the pIC50 in the data set with MDA-MB-231 is 4.86; in the data set with A549 [1], 4.92; with DU-145, 4.84; in the data set with HEK293 [2] it was 4.40.
For the molecule `COc1ccc(/C=C/C(=O)c2cc(-c3ccc(OC)c(OC)c3)n3nc(-c4ccccc4)cc3n2)cc1`, the pIC50 in the data set with MDA-MB-231 was 4.66; with A549 [1], 4.72; in the data set with DU-145, 4.83; in the data set with HEK293 [2] it was 4.29.
As for `COc1ccc(C(=O)/C=C/c2cc(-c3cc(OC)c(OC)c(OC)c3)n3nc(-c4ccccc4)cc3n2)cc1`, the pIC50 was 4.88 in the data set with MDA-MB-231, 4.84 in the data set with A549 [1], 4.60 in the data set with DU-145 and 4.10 in the data set on HEK293 [2].
Regarding `COc1cc(-c2cc(/C=C/C(=O)c3ccc(C)cc3)nc3cc(-c4ccccc4)nn23)cc(OC)c1OC`, the pIC50 in the data set on MDA-MB-231 was 4.62; with A549 [1], 4.71; in the data set on DU-145, 4.57; in the data set on HEK293 [2], 4.30.
Regarding `COc1ccc(/C=C/C(=O)c2cc(-c3cc(OC)c(OC)c(OC)c3)n3nc(-c4ccccc4)cc3n2)cc1`, the pIC50 was 4.78 in the data set with MDA-MB-231, 4.67 in the data set on A549 [1], 4.77 in the data set on DU-145 and 4.33 with HEK293 [2].
As for `COc1ccc(/C=C/C(=O)c2cc(-c3cc(OC)c(OC)c(OC)c3)n3nc(-c4ccccc4)cc3n2)cc1OC`, the pIC50 is 4.85 with MDA-MB-231, 4.69 with A549 [1], 4.81 in the data set with DU-145 and 4.39 in the data set on HEK293 [2].
Turning to `COc1cc(C(=O)/C=C/c2cc(-c3cc(OC)c(OC)c(OC)c3)n3nc(-c4ccccc4)cc3n2)cc(OC)c1OC`, the pIC50 with MDA-MB-231 was 4.61; in the data set with A549 [1], 4.69; with DU-145 it was 4.46; with HEK293 [2], not above 4.00.
On to `COc1cc(-c2cc(/C=C/C(=O)c3ccc(C)c(C)c3)nc3cc(-c4ccccc4)nn23)cc(OC)c1OC`, for which the pIC50 is 4.87 with MDA-MB-231, 4.97 in the data set with A549 [1], 4.81 in the data set on DU-145 and 4.14 with HEK293 [2].
Turning to `COc1ccc(-c2cc(C(=O)/C=C/c3cc(OC)c(OC)c(OC)c3)nc3cc(-c4ccccc4)nn23)cc1OC`, the pIC50 in the data set on MDA-MB-231 was 4.78; in the data set with A549 [1], 4.81; in the data set with DU-145 it was 4.83; with HEK293 [2], 4.33.
